Reference: ChEMBL document CHEMBL1129566 (J Med Chem, 1996)
Values after ≈ are worked out from the molar mass of the structure shown.

Assays:
[1] = test system: Escherichia coli; experiment: Inhibitory concentration against purified penicillin-binding protein(PBP) 1bgamma of Escherichia coli; type: functional
How it was run: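 PBP purified to homogeneity. IC50 from competition with dansyl-penicillin or a coumarin analogue; protein-bound fluorescence recovered by TCA precipitation and glass-fibre filtration, then read by fluorimetry after drying.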

[2] = test system: Enterococcus durans; experiment: Inhibitory concentration against purified beta-Lactam resistant PBP5 from Enterococcus durans; type: functional
How it was run: (§1)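 PBPs purified to homogeneity. IC50 measured by competition with fluorescent dansyl-penicillin or a coumarin analogue probe. Protein-bound fluorescence determined after TCA precipitation, filtration on glass fibre filters and drying, read on a fluorimeter.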

[3] = test system: Streptococcus pneumoniae; experiment: Inhibitory concentration against purified PBP2x from Streptococcus pneumoniae; type: functional; how it was run: as §1
[4] = test system: Streptococcus pneumoniae; experiment: Inhibitory concentration against purified cephalosporin-resistant PBP2x.505 from Streptococcus pneumoniae; type: functional; how it was run: as §1
[5] = test system: Streptococcus pneumoniae; experiment: Inhibitory concentration against purified cephalosporin-resistant PBP2x.604 from Streptococcus pneumoniae; type: functional; how it was run: as §1
[6] = test system: Staphylococcus epidermidis; experiment: Inhibitory concentration against purified beta-Lactam-resistant PBP2 from Staphylococcus epidermidis; type: functional; how it was run: as §1
[7] = test system: Citrobacter freundii; experiment: In vitro minimum inhibitory concentration required to produce antibacterial activity against Citrobacter freundii 902; type: functional
How it was run: (§2)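 Two-fold agar dilution on Mueller-Hinton agar. Overnight broth cultures diluted in fresh broth to […]; 10⁴ CFU/spot applied by inoculating apparatus onto plates with graded drug concentrations. Incubated 18 h at 37 °C; MIC taken as the lowest concentration giving complete growth inhibition.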

[8] = test system: Escherichia coli; experiment: In vitro minimum inhibitory concentration required to produce antibacterial activity against Escherichia coli 25922; type: functional; how it was run: as §2
[9] = test system: Enterococcus faecalis; experiment: In vitro minimum inhibitory concentration required to produce antibacterial activity against Enterococcus faecalis ATCC 29212; type: functional; how it was run: as §2
[10] = test system: Enterobacter cloacae; experiment: In vitro minimum inhibitory concentration required to produce antibacterial activity against Enterobacter cloacae 908SSI; type: functional; how it was run: as §2
[11] = test system: Pseudomonas aeruginosa; experiment: (§3) In vitro minimum inhibitory concentration required to produce antibacterial activity against Pseudomonas aeruginosa ATCC 27853; type: functional
How it was run: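 Two-fold agar dilution on Mueller-Hinton agar. Overnight broth cultures diluted in fresh broth, inoculum 10⁴ CFU/spot applied by inoculating apparatus to plates with graded drug concentrations. Plates incubated 18 h at 37 °C. MIC taken as lowest concentration completely inhibiting growth.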

[12] = test system: Staphylococcus aureus; experiment: In vitro minimum inhibitory concentration required to produce antibacterial activity against Staphylococcus aureus 743 MRSA; type: functional; how it was run: as §2
[13] = test system: Staphylococcus aureus; experiment: In vitro minimum inhibitory concentration required to produce antibacterial activity against Staphylococcus aureus 887MSSA; type: functional; how it was run: as §2
[14] = test system: Streptococcus pneumoniae; experiment: In vitro minimum inhibitory concentration required to produce antibacterial activity against Streptococcus pneumoniae 1/37(pen r); type: functional; how it was run: as §2
[15] = test system: Streptococcus pneumoniae; experiment: Minimum inhibitory concentration for antibacterial activity against Streptococcus pneumoniae Q19 (pen s); type: functional; how it was run: as §2
[16] = test system: Pseudomonas aeruginosa; experiment: as §3; type: functional; how it was run: as §2; remark: listed apart in the source
[17] = target: T1, Beta-lactamase SHV-1 (Escherichia coli) (UniProt P0AD63); experiment: Rate of hydrolysis in 0.1 M sodium phosphate buffer at pH=7.0 by Beta lactamase (SHV-2)
T1 sequence (whole entry): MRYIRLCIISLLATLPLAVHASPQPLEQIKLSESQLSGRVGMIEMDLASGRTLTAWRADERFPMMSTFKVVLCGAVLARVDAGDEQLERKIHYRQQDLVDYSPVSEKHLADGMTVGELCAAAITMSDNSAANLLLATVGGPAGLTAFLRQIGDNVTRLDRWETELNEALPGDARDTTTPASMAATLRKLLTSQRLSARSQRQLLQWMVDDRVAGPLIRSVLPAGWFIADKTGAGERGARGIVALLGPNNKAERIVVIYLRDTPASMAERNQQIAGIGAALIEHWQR
How it was run: (§4)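 β-Lactamases purified to homogeneity; hydrolysis rate of the cephalosporin substrate measured in 0.1 M sodium phosphate buffer, pH 7.0, by standard methods.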

[18] = target: Beta-lactamase TEM (Escherichia coli) (UniProt P62593); experiment: Rate of hydrolysis in 0.1 M sodium phosphate buffer at pH=7.0 by Beta lactamase (TEM-3); how it was run: as §4
[19] = target: Beta-lactamase TEM (Escherichia coli) (UniProt P62593); experiment: Rate of hydrolysis in 0.1 M sodium phosphate buffer at pH=7.0 by Beta lactamase (TEM-4); how it was run: as §4
[20] = target: Beta-lactamase (Bacillus licheniformis) (UniProt P00808); experiment: Rate of hydrolysis in 0.1 M sodium phosphate buffer at pH=7.0 by Beta lactamase (Bacillus licheniformis 749/C); how it was run: as §4
[21] = target: T1, Beta-lactamase SHV-1 (Escherichia coli); experiment: Rate of hydrolysis in 0.1 M sodium phosphate buffer at pH=7.0 by Beta lactamase (SHV-4); how it was run: as §4
[22] = target: Beta-lactamase (Proteus vulgaris) (UniProt P52664); experiment: Rate of hydrolysis in 0.1 M sodium phosphate buffer at pH=7.0 by Beta lactamase (Proteus vulgaris 1028)
[23] = target: Beta-lactamase (Bacillus licheniformis) (UniProt P00808); experiment: Rate of hydrolysis in 0.1 M sodium phosphate buffer at pH=7.0 by Beta lactamase (B.l icheniformis 749/C); how it was run: as §4

Beta-lactamase TEM (Escherichia coli), sequence (P62593 whole entry): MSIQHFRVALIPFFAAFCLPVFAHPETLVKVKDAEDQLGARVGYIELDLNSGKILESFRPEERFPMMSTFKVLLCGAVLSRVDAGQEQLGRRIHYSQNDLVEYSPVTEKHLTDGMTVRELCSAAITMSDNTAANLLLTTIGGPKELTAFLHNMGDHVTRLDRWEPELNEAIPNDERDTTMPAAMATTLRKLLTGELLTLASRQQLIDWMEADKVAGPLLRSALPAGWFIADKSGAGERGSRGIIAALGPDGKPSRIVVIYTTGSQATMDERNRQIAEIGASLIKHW
Beta-lactamase (Bacillus licheniformis), sequence (P00808 whole entry): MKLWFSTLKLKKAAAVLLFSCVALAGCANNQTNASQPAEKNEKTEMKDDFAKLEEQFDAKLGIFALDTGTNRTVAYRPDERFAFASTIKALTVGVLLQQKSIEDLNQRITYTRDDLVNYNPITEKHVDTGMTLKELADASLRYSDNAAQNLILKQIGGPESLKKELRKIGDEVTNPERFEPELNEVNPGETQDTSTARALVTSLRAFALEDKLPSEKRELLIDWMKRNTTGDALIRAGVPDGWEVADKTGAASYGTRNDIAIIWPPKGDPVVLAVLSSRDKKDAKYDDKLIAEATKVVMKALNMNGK
Beta-lactamase (Proteus vulgaris), sequence (P52664 whole entry, looked up): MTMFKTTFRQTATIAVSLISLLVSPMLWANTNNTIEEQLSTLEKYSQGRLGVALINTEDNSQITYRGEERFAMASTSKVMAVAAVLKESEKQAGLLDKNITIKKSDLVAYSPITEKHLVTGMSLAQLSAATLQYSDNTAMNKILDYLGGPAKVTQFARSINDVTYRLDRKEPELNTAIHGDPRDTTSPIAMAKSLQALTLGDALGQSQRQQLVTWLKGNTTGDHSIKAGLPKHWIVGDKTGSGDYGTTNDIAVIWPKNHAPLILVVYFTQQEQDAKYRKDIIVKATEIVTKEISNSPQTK

Compound	IC50 [1] [µM]	IC50 [2] [µM]	IC50 [3] [µM]	IC50 [4] [µM]	IC50 [5] [µM]	IC50 [6] [µM]	MIC [7] [µg/mL]	MIC [8] [µg/mL]	MIC [9] [µg/mL]	MIC [10] [µg/mL]	MIC [12] [µg/mL]	MIC [13] [µg/mL]	MIC [14] [µg/mL]	MIC [15] [µg/mL]	MIC [16] [µg/mL]	also measured
C[C@@H](O)[C@H]1C(=O)N2C(C(=O)O)=C(SCCNC=N)C[C@H]12 [IMIPENEM ANHYDROUS]	0.01	> 1000	0.5	0.5	5.3	> 1000	–	–	–	–	–	–	–	–	–	–
CC(C)(O/N=C(\C(=O)N[C@@H]1C(=O)N2C(C(=O)[O-])=C(C[n+]3ccccc3)CS[C@H]12)c1csc(N)n1)C(=O)O [CEFTAZIDIME]	–	–	–	–	–	–	0.5 (≈ 0.915 µM)	0.25 (≈ 0.457 µM)	> 32	1 (≈ 1.83 µM)	> 32	8 (≈ 14.6 µM)	16 (≈ 29.3 µM)	0.25 (≈ 0.457 µM)	–	MIC [11]: 1 µg/mL (≈ 1.83 µM)
Nc1nc(/C(=N/OCCF)C(=O)N[C@@H]2C(=O)N3C(C(=O)O)=C(/C=C4\CCN(CC(F)(F)F)C4=O)CS[C@H]23)cs1	–	–	–	–	–	–	1 (≈ 1.69 µM)	0.5 (≈ 0.844 µM)	32 (≈ 54 µM)	2 (≈ 3.38 µM)	16 (≈ 27 µM)	4 (≈ 6.75 µM)	1 (≈ 1.69 µM)	≤ 0.06	8 (≈ 13.5 µM)	–
Nc1nc(/C(=N/O)C(=O)N[C@@H]2C(=O)N3C(C(=O)O)=C(/C=C4\CCN(c5cccc([N+](=O)[O-])c5)C4=O)CS[C@H]23)cs1	–	–	–	–	–	–	0.12 (≈ 0.205 µM)	0.12 (≈ 0.205 µM)	0.12 (≈ 0.205 µM)	0.25 (≈ 0.427 µM)	4 (≈ 6.83 µM)	0.5 (≈ 0.854 µM)	2 (≈ 3.42 µM)	≤ 0.06	16 (≈ 27.3 µM)	–
Nc1nc(/C(=N/O)C(=O)N[C@@H]2C(=O)N3C(C(=O)O)=C(/C=C4\CCN(c5cccnc5)C4=O)CS[C@H]23)cs1	–	–	–	–	–	–	≤ 0.12	≤ 0.12	0.5 (≈ 0.923 µM)	≤ 0.12	8 (≈ 14.8 µM)	1 (≈ 1.85 µM)	2 (≈ 3.69 µM)	0.12 (≈ 0.222 µM)	16 (≈ 29.5 µM)	–
Nc1nc(/C(=N/O)C(=O)N[C@@H]2C(=O)N3C(C(=O)O)=C(/C=C4\CCN(CC(F)(F)F)C4=O)CS[C@H]23)cs1 [RO 25-6833]	30	8	0.3	0.36	0.87	25	0.25 (≈ 0.457 µM)	≤ 0.06	1 (≈ 1.83 µM)	0.5 (≈ 0.915 µM)	8 (≈ 14.6 µM)	1 (≈ 1.83 µM)	1 (≈ 1.83 µM)	0.06 (≈ 0.11 µM)	16 (≈ 29.3 µM)	Activity (M min-1 (M of enzyme)-1) [17]: 1580; Activity (M min-1 (M of enzyme)-1) [18]: 14; Activity (M min-1 (M of enzyme)-1) [19]: 305; Activity (M min-1 (M of enzyme)-1) [20]: 906; Activity (M min-1 (M of enzyme)-1) [21]: 1390; Activity (M min-1 (M of enzyme)-1) [22]: 461
Nc1nc(/C(=N/O)C(=O)N[C@@H]2C(=O)N3C(C(=O)O)=C(/C=C4\CCN(CC(=O)O)C4=O)CS[C@H]23)cs1	–	–	–	–	–	–	2 (≈ 3.83 µM)	0.12 (≈ 0.23 µM)	8 (≈ 15.3 µM)	8 (≈ 15.3 µM)	> 32	16 (≈ 30.6 µM)	2 (≈ 3.83 µM)	0.12 (≈ 0.23 µM)	> 32	–
C=CC1=C(C(=O)O)N2C(=O)[C@@H](NC(=O)/C(=N\O)c3csc(N)n3)[C@H]2SC1	–	–	–	–	–	–	8 (≈ 20.2 µM)	0.25 (≈ 0.632 µM)	16 (≈ 40.5 µM)	16 (≈ 40.5 µM)	16 (≈ 40.5 µM)	0.5 (≈ 1.26 µM)	4 (≈ 10.1 µM)	0.25 (≈ 0.632 µM)	> 32	–
CO/N=C(\C(=O)N[C@@H]1C(=O)N2C(C(=O)O)=C(CSc3nc(=O)c(O)nn3C)CS[C@H]12)c1csc(N)n1 [CEFTRIAXONE]	0.29	> 500	0.5	2.5	5.5	960	0.25 (≈ 0.451 µM)	≤ 0.06	> 32	0.5 (≈ 0.902 µM)	> 32	4 (≈ 7.21 µM)	2 (≈ 3.61 µM)	≤ 0.06	–	Activity (M min-1 (M of enzyme)-1) [17]: 2310; Activity (M min-1 (M of enzyme)-1) [18]: 79; Activity (M min-1 (M of enzyme)-1) [19]: 643; Activity (M min-1 (M of enzyme)-1) [23]: 1890; MIC [11]: 16 µg/mL (≈ 28.9 µM); Activity (M min-1 (M of enzyme)-1) ([21]; Proteus vulgaris): 3340
